solubility, solubility in water and log partition coefficient data for 2 compounds are collected here from paper PMC6503206 (International Journal of Nanomedicine, 2019).

Values after ≈ are worked out from the molar mass of the structure shown.

Series [1] is described as follows: Solubility of celecoxib in oils and cosurfactants. The class given is physicochemical. The settings on record: thermodynamic from solid. The essentials: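 Excess solid test compound was stirred magnetically in 2 mL of each neat oil or cosurfactant at room temperature for 24 hrs, then centrifuged at 10,000 rpm for 10 mins. The supernatant was passed through a 0.45 µm membrane, diluted with methanol, and quantified by HPLC on a 5 µm C18 reversed-phase column (4.6×250 mm).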

The conditions of series [2]: cited from earlier work.
The conditions of series [3]: cited from earlier work. This is another data set of the same source.

As a reminder, the solubility is the dissolved amount per volume that the medium holds. Turning to `Cc1ccc(-c2cc(C(F)(F)F)nn2-c2ccc(S(N)(=O)=O)cc2)cc1` [celecoxib, Celecoxib], the solubility at 24 h is 433 ± 31.7 mg/mL (≈ 1140 mM) in series [1] (PEG 400, organic solvent or mixture); 79.2 ± 10.2 mg/mL (≈ 208 mM) in series [1] (ethanol, organic solvent or mixture); 3.25 ± 0.16 mg/mL (≈ 8.52 mM) in series [1] (fish oil, oil or lipid); 0.42 ± 0.01 mg/mL (≈ 1.1 mM) in series [1] (glycerine, organic solvent or mixture); 11.6 ± 3.08 mg/mL (≈ 30.5 mM) in series [1] (medium-chain triglycerides (MCT oil), oil or lipid); 0.73 ± 0.06 mg/mL (≈ 1.91 mM) in series [1] (oleic acid, oil or lipid). In series [1] (propylene glycol (PG), organic solvent or mixture), the solubility at 24 h came out at 24.2 ± 0.99 mg/mL (≈ 63.6 mM). Further, the solubility in water in series [2] was 0.00255 to 0.00457 mg/mL.

For the compound `CCN(CC)c1ccc2nc3c4ccccc4c(=O)cc-3oc2c1` [Nile red], the log partition coefficient in series [3] is 5.0.
